Laboratory results: the RNAGym collection of RNA variant scans (doi:10.1126/science.aae0568)
Fewer inactive variants are shown than the library holds.

B1: tRNA (parent)
chain: GUUCCGUUGGCGUAAUGGUAACGCGUCUCCCUCCUAAGGAGAAGACUGCGGGUUCGAGUCCCGUACGGAACG

Variants of: B1
Test: yeast fitness relative to wild type (ratio to wild type); higher = fitter; tRNA-Arg(CCU), competitive growth, 37 C, YPD
Method in brief: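 A pool of Saccharomyces cerevisiae strains, each with a tRNA-Arg(CCU) gene variant at the native genomic locus, was competed in YPD at 37°C for 24 hours across six parallel replicates. The variants had been chemically synthesised at a 3% per-site mutation rate over 69 sites, and gene amplicons before and after competition were read by 100-nucleotide paired-end sequencing. Darwinian fitness relative to wild type rested on changes in genotype frequencies. Genotypes required ≥ 100 starting reads, and estimates < 0.5 were set to 0.5.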

Compared with C27A A57C, C27A A57U is higher in yeast fitness: 0.669 for the first, 0.737 for the second.

Compared with C27A A57G, U26A U32C C49G is lower in yeast fitness: 0.787 for the first, 0.575 for the second.

Compared with U26G C33A A42U C55G, U26C C29A C34A is lower in yeast fitness: 0.556 for the first, at most 0.5 for the second.

Going from U26G C29G C62U A70G to U26C C61A C66U, the yeast fitness falls from 0.61 to 0.525.

First: U26G A42C
Second: C27A A42G
The yeast fitness of the first is higher: 1.03 for the first, 0.791 for the second.

Compared with C27A A42C, U26G C27G C33U G39C C49U is lower in yeast fitness: 0.751 for the first, at most 0.5 for the second.

Going from C27A A43C C60A to C27A A40C, the yeast fitness rises from at most 0.5 to 0.775.

Going from C27A A40G to C27A A40G C46G C62G, the yeast fitness falls from 0.843 to 0.687.

Compared with U26G G41A, U26C C29G A65G C66G G68C is lower in yeast fitness: 0.794 for the first, at most 0.5 for the second.

Going from U26C C49A to U26C C49U, the yeast fitness rises from 0.598 to 0.833.

Going from U26C G50U to U26C G50C, the yeast fitness falls from 0.733 to 0.732.

First: C27A A45C G50C A65C
Second: C27A A69C
The yeast fitness of the first is lower: at most 0.5 for the first, 0.875 for the second.

Going from U26G C46G A65C to U26G A36U U47G C62U G68C, the yeast fitness falls from 0.563 to at most 0.5.

Compared with C27A C46U, C27A C46A is lower in yeast fitness: 1.05 for the first, 0.907 for the second.

Going from C27A A65C to C27A A65G, the yeast fitness rises from 0.878 to 1.02.

Compared with C27A C31A A69U, U26G C34U G44C G56A is lower in yeast fitness: 0.567 for the first, at most 0.5 for the second.

C27A C30U A57C C62U and U26C C66G G68C cannot be ordered by yeast fitness: at most 0.5 for the first, at most 0.5 for the second.

Going from C27A A65U G67C to U26G C27G U32A A40U, the yeast fitness falls from 0.613 to at most 0.5.

Compared with U26C C29G C49U, U26C C29G G68C is higher in yeast fitness: at most 0.5 for the first, 0.558 for the second.

U26C C46G C62G G67U and U26C C46G C62G U64C G67U cannot be ordered by yeast fitness: at most 0.5 for the first, at most 0.5 for the second.

Compared with C27A C30A C66A, C27A A36G A42G C66U is lower in yeast fitness: 0.561 for the first, at most 0.5 for the second.

U26C G41A U47C C61G C62U and C27A A45U G56A C60U cannot be ordered by yeast fitness: at most 0.5 for the first, at most 0.5 for the second.

Going from C27A A40C A43G to U26C C27U G67C, the yeast fitness rises from at most 0.5 to 0.713.

U26G G39C G58A C66U and U26C C34U G44C U47G cannot be ordered by yeast fitness: at most 0.5 for the first, at most 0.5 for the second.

First: U26C G52A A70C
Second: U26G C46U
The yeast fitness of the first is lower: at most 0.5 for the first, 1.01 for the second.

First: U26G A69U
Second: U26C C29G A69U
The yeast fitness of the first is higher: 0.919 for the first, 0.572 for the second.

Compared with U26G G58A, U26G G58C is lower in yeast fitness: 0.881 for the first, 0.696 for the second.

First: C27A A36U A37U
Second: U26A U47G U54C
The yeast fitness of the first is higher: 0.638 for the first, at most 0.5 for the second.

Going from U26G A43G to C27A A45G G68C, the yeast fitness falls from 0.895 to at most 0.5.

Going from C27A A43C to C27A A43G, the yeast fitness falls from 0.939 to 0.778.

Compared with C27A A43U, U26G C27U G50C is lower in yeast fitness: 1.03 for the first, at most 0.5 for the second.

First: C27A C33U G52C C62G
Second: U26G U35A G41A C46U G68A
The yeast fitness of the first is higher: 0.579 for the first, at most 0.5 for the second.

Compared with U26A U59A, U26G C29A C30G C31G U59A is lower in yeast fitness: 0.822 for the first, 0.533 for the second.

First: U26C C27U A36G
Second: U26A U32A
The yeast fitness of the first is lower: 0.72 for the first, 0.805 for the second.

First: U26A U32C
Second: C27A C34A G67U A69C
The yeast fitness of the first is higher: 0.936 for the first, at most 0.5 for the second.

Going from U26C A40G A57C to U26G U32A G51A, the yeast fitness falls from 0.56 to at most 0.5.

Going from U26G U59A to U26G U59G, the yeast fitness rises from 0.663 to 0.704.

Compared with U26C U28G C34U G38A, U26C C66U is higher in yeast fitness: at most 0.5 for the first, 0.823 for the second.

Going from U26C C66G to U26C C29A, the yeast fitness falls from 0.674 to 0.664.

Compared with U26C C29G, U26C C29U is higher in yeast fitness: 0.735 for the first, 0.869 for the second.

Going from U26C A69U to U26C U32A C34U G38C G51A A57C C66U, the yeast fitness falls from 0.906 to 0.66.

First: U26C C30G
Second: U26C C30A
The yeast fitness of the first is lower: 0.651 for the first, 0.815 for the second.

Going from U26C A37C A40C A57C U64G to U26C U32A C34U G38C G51A A57C, the yeast fitness rises from 0.614 to 0.653.

Compared with U26G A36C C66A, U26C A57C is higher in yeast fitness: at most 0.5 for the first, 0.611 for the second.

Going from U26G A45G C46U G50A U53G C66U A69U to U26C G56A, the yeast fitness rises from at most 0.5 to 0.895.

Going from U26C G44A G68U to U26C U53C G58A, the yeast fitness rises from 0.533 to 0.686.

First: U26A U28A C31U G51A
Second: U26C U32A C34U G38C
The yeast fitness of the first is lower: at most 0.5 for the first, 0.525 for the second.

First: C27A A45C G56C C60U G68U
Second: U26C C55A
The yeast fitness of the first is lower: at most 0.5 for the first, 0.65 for the second.

Compared with U26C C55G, U26C C30G G41A U64C is lower in yeast fitness: 0.59 for the first, at most 0.5 for the second.

First: U26A U28A C31U C55U C66G
Second: C27A C29A
The yeast fitness of the first is lower: at most 0.5 for the first, 0.589 for the second.

Compared with C27A C29U, U26G C34U A40G G51A is lower in yeast fitness: 0.766 for the first, at most 0.5 for the second.

Going from U26C A37U A57G to U26G C30A G68C, the yeast fitness falls from 0.658 to 0.531.

Compared with U26G C31U, U26G C31A is lower in yeast fitness: 1.02 for the first, 0.804 for the second.

First: U26G A45U
Second: C27A C33U A42U
The yeast fitness of the first is higher: 0.789 for the first, at most 0.5 for the second.

Compared with U26A U32C A57C G67A A69U, U26A G68A is higher in yeast fitness: at most 0.5 for the first, 0.779 for the second.

Compared with U26A G68C, C27A C29U C49U is lower in yeast fitness: 0.82 for the first, at most 0.5 for the second.

Going from U26A U54G to U26A U54C, the yeast fitness rises from 0.531 to 0.817.

First: U26A U47G C49G A69C
Second: U26C A36U A40U
The yeast fitness of the first is lower: at most 0.5 for the first, 0.603 for the second.

U26G A45U G50A C55A and U26C U35C G50C G52A cannot be ordered by yeast fitness: at most 0.5 for the first, at most 0.5 for the second.

Going from U26C C62U G67A to U26G C46G C55G, the yeast fitness falls from 0.542 to at most 0.5.

Compared with U26C U32A C34U G38C G51A A57C A65C, U26C G44A is higher in yeast fitness: at most 0.5 for the first, 0.945 for the second.

Compared with U26C G44C, U26C C33G is lower in yeast fitness: 0.77 for the first, 0.632 for the second.

Going from U26C C33U to C27A C34G A42G G50A C62G, the yeast fitness falls from 0.676 to at most 0.5.

Compared with U26C U53A, U26C C30G G41A G56A C60G C62U G68A is lower in yeast fitness: 0.706 for the first, at most 0.5 for the second.

Compared with U26C C30G U64C, U26C U28C C34G U59A A65U is lower in yeast fitness: 0.703 for the first, at most 0.5 for the second.

First: U26C G58C A69C
Second: U26C C29A C30A A45U
The yeast fitness of the first is higher: 0.697 for the first, 0.582 for the second.

U26G A40G U59G C62A and U26C C27G C34U A37U A43G A45G A57G cannot be ordered by yeast fitness: at most 0.5 for the first, at most 0.5 for the second.

Compared with U26C G67C, U26C G67A is lower in yeast fitness: 0.833 for the first, 0.762 for the second.

C27A C30U G44C and U26G G67C G68A cannot be ordered by yeast fitness: at most 0.5 for the first, at most 0.5 for the second.

First: C27A A36G A70U
Second: C27A C29U A40G
The yeast fitness of the first is higher: 0.561 for the first, at most 0.5 for the second.

C27A A36U A37U A65U A70G and U26C U28A C29G A69U cannot be ordered by yeast fitness: at most 0.5 for the first, at most 0.5 for the second.

Going from U26C C31G A43C to U26C G48A A57G C61G, the yeast fitness falls from 0.78 to 0.501.

First: U26G G44A
Second: U26C C46A C61U
The yeast fitness of the first is higher: 0.87 for the first, at most 0.5 for the second.

First: U26C U32C U47C G50A C61U U64A
Second: C27A A43C G44U
The yeast fitness of the first is lower: at most 0.5 for the first, 0.514 for the second.

Going from U26C G52A to U26G A36U U47G, the yeast fitness falls from 0.748 to 0.626.

C27A A36C A40G C62A and U26A U28A C31U G67A cannot be ordered by yeast fitness: at most 0.5 for the first, at most 0.5 for the second.

U26A U28C C30G A37C and U26G C31G A36U G41A A45C cannot be ordered by yeast fitness: at most 0.5 for the first, at most 0.5 for the second.

Going from U26G G48A C61U A70U to U26C C30U U47A G67U, the yeast fitness falls from 0.68 to at most 0.5.

Going from U26G C31U C62U to U26G C30U G52A, the yeast fitness falls from 0.695 to 0.519.

Going from C27A C30G to C27A C30U, the yeast fitness rises from 0.634 to 0.7.

Going from U26C to U26G, the yeast fitness falls from 0.988 to 0.971.

Going from U26A U35C A45U A65C to C27A A42U G67C, the yeast fitness rises from at most 0.5 to 0.613.

U26C C29G U35C and C27A C29U C61U cannot be ordered by yeast fitness: at most 0.5 for the first, at most 0.5 for the second.

In the case of U26C A36G, the yeast fitness is reported as 0.856.
